Bioassay records: PubChem BioAssay, Johns Hopkins Ion Channel Center
Sampled rows, rich in hits. Any-hit rate of the full collection: about 3.7%.
hERG rescue: hERG (human) protection from proarrhythmic block. activation (rescue from dofetilide block), less the hit threshold, % at 10 µM. hit rate 0.51% among 310,000. CHO-hERG, FluxOR thallium flux, dofetilide IC70 present. Q12809. AID 1511;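 active = activation above the mean of controls blocked by dofetilide plus 5 SD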;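 also: thallium influx through hERG after potassium depolarization seen as dye fluorescence rise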
KCNK3 inh: human KCNK3 channel inhibition, primary screen. CHO-KCNK3 thallium flux, FluxOR fluorescence; hits give low values. B-score at 10 µM. hit rate 0.84% among 340,000;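 active = B-score under library mean minus 4 SD, starting fluorescence ratio at most library mean plus 5 SD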;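 also: more negative B-score means stronger inhibition of thallium flux through KCNK3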
KCNQ1 pot: potentiators or activators of human KCNQ1 potassium channel; CHO-K1 KCNQ1, thallium flux FluxOR fluorescence; hits give high values; B-score at 10 µM; hit rate 0.35% among 310,000;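 active = fluorescence ratio B-score, a plate-corrected score, at least three library SD, with initial intensity B-score within 5 SD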
Target sequence (P51787 whole entry, looked up): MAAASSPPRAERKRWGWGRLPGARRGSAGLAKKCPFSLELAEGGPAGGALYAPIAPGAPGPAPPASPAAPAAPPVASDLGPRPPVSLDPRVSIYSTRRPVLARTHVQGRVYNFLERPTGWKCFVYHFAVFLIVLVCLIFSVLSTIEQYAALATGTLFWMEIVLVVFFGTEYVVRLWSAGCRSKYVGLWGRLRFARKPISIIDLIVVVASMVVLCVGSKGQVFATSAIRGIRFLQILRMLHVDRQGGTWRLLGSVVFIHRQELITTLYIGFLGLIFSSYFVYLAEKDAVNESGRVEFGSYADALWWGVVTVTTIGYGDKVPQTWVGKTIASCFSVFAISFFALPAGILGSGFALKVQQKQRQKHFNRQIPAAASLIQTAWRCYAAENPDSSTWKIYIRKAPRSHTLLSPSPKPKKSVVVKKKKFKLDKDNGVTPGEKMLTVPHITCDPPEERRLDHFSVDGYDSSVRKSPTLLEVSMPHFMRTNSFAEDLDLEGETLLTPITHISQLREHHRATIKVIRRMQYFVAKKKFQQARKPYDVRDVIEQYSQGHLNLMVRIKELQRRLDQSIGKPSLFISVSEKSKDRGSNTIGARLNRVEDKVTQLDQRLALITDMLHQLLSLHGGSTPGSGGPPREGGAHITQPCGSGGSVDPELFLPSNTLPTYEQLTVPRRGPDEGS
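assay system = CHO-K1 cells stably expressing KCNQ1 | medium = assay buffer, equal DMSO in all wells | timing = 37 °C overnight plating, 90-min dark dye load, 20-min compound pretreatment | measured by = kinetic FluxOR thallium fluorescence, 10-s 1-Hz baseline, 110-s post-stimulus read | measure = fluorescence change relative to baseline, converted to B score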
KCNK9 block: human KCNK9 channel inhibition; hit rate 1.2% among 310,000; AID 488922; HEK293 KCNK9, FluxOR thallium flux fluorescence; hits give low values; B-score at 10 µM; Q9NPC2;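 active = ratio B-score over 3 SD below the library mean, with starting fluorescence within 5 SD of its mean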;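 also: negative B-score means less thallium flux so channel inhibition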
KCNQ1 block: human KCNQ1 channel inhibition; P51787; CHO-K1 KCNQ1, FluxOR thallium flux fluorescence; hits give high values; B-score at 10 µM; hit rate 1.3% among 310,000; AID 2642;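 active = compounds whose thallium flux B-score, printed positive for inhibition, exceeds three library SD while starting fluorescence stays within three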;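 also: channel opened by potassium depolarization with thallium stimulus after 20 min compound exposure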
Kir21 inh: inhibitors of mouse Kir2.1 inward-rectifier potassium channel | P35561 | HEK293-Kir2.1, FluxOR thallium flux fluorescence; hits give low values | B-score at 10 µM | hit rate 0.85% among 310,000 | AID 1672;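 active = fluorescence ratio B-score at or below minus 3 SD of library scores, with starting-brightness B-score within 2 SD, cut at about -4.2 in these data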;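 also: channel flux triggered by added potassium and thallium sulfate stimulus; B-score of peak minus minimum fluorescence over baseline after thallium stimulus; more negative B-score means stronger Kir2.1 block with less thallium influx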
KCNK3 confirm: human KCNK3 channel inhibition, confirmation assay; shares compounds with KCNK3 inh; CHO-KCNK3 thallium flux, FluxOR fluorescence; 0% buffer, 100% carvedilol maximal block; ratio percent of control, % at 10 µM; hit rate 99% among 2,400;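 active = ratio percent of control, averaged over triplicates, above buffer control mean plus 5 SD, cut at about 64% in these data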;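 also: ratio is the fluorescence rise from min to max over baseline after thallium stimulus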
KCNK3 noninduced: counter-screen for KCNK3 inhibitors: effect in non-induced cells | shares compounds with KCNK3 inh | hit rate 40% among 2,400 | thallium flux ratio (lower = more inhibition) at 10 µM | non-induced KCNK3 parental cells, FluxOR thallium flux; hits give low values;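 active = thallium flux ratio, averaged over three wells, more than 5 SD below the buffer control mean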;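 also: host cells are CHO cells without KCNK3 induction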
A number is an active result; . = inactive; / = no result given.

SMILES | hERG rescue | KCNK3 inh | KCNQ1 pot | KCNK9 block | KCNQ1 block | Kir21 inh | KCNK3 confirm | KCNK3 noninduced
NC(N)=N/N=C/c1cc([N+](=O)[O-])ccc1O | . | . | . | . | . | . | / | /
O=C(CCNS(=O)(=O)c1ccccc1F)N1CCN(C(c2ccccc2)c2ccccc2)CC1 | . | -8.9 | . | -7.4 | . | . | 101 | .
Cc1noc(C)c1COC(=O)C1CCN(S(=O)(=O)c2c(Cl)cccc2Cl)CC1 | . | -8.98 | . | . | . | . | 114.0 | .
COc1ccccc1NS(=O)(=O)c1ccc(-c2cnc(C3CC3)o2)cc1 | . | . | . | . | . | . | / | /
O=S(=O)(c1ccc(Cl)cc1)N1CCN(S(=O)(=O)N2CCCCCC2)CC1 | . | . | . | . | . | . | / | /
CS(=O)(=O)c1ccc(Cl)c(NC(=O)c2cc(=O)[nH]c3ccc(S(=O)(=O)N4CCOCC4)cc23)c1 | . | . | . | . | . | . | / | /
CC(C)[C@H]1C(=O)Nc2ccccc2N1C(=O)N[C@@H](Cc1ccccc1)C(=O)N[C@H](C(=O)O)c1ccccc1 | . | . | . | . | . | . | / | /
CC(C)Cn1c(SCC(=O)Nc2cccnc2Cl)nnc1-c1ccco1 | / | . | / | / | / | / | / | /
Cn1nc(-c2ccccc2)c(C(O)c2ccccc2C(F)(F)F)c1Cl (stereo unspecified) | . | . | . | . | . | . | / | /
CN(C)/C=C/C(=O)c1cnc(-c2ccccn2)s1 | . | . | . | . | . | . | / | /
COc1nc(NCCc2ccc(OC)c(OC)c2)nc(Nc2ccccc2)n1 | . | . | . | . | . | . | / | /
c1ccc(Cn2c(NCc3ccncc3)nc3ccccc32)cc1 | . | . | . | . | . | . | / | /
Cc1ccc(-n2c(SCc3ccc([N+](=O)[O-])cc3)nc3ccccc3c2=O)cc1 | . | . | . | . | . | . | / | /
CCOc1cc(CNc2ccccc2)cc(Br)c1OCc1ccc(F)cc1 | . | -8.8 | . | . | . | . | 84 | 0.16
CC(C)(C)c1ccc(OCCn2nc(C(=O)O)c3ccccc3c2=O)cc1 | . | -9.08 | . | . | . | . | 112.3 | .
CCC(CC)C(=O)Nc1cccc(C(=O)Nc2ccc3c(c2)OCO3)c1 | . | -12 | . | -7.6 | . | . | 92 | .
CC(=O)C1C(=O)CC(C)(O)C(C(C)=O)C1c1ccccc1 (stereo unspecified) | . | . | . | . | . | . | / | /
COc1ccc(S(=O)(=O)NCCSCc2cccc(C)c2)cc1Br | . | . | . | . | . | . | / | /
Cc1ccc(Nc2nc(N3CCOCC3)c3ccccc3n2)cc1 | . | . | . | . | . | . | / | /
COc1ccc(CN(C)C(=S)Nc2ccc(OC(F)F)cc2)cc1 | . | . | . | . | . | . | / | /
COC(=O)c1cc(OC)c(OC)cc1NC(=S)Nc1cc(Cl)ccc1OC | . | . | . | . | . | . | / | /
O=C(NCc1ccccc1)C1=C[C@@H](C2CC2)C[C@@H](OCc2ccc(CO)cc2)O1 | . | . | . | . | . | . | / | /
COc1ccc(NC(=O)Nc2ccon2)c(OC)c1 | . | . | . | . | . | . | / | /
COc1ccc(-c2nc3cnccn3c2Nc2ccc3c(c2)OCO3)cc1 | . | . | . | . | . | . | / | /
CCOC(=O)C1=C(C)N=c2s/c(=C/c3cccc([N+](=O)[O-])c3O)c(=O)n2C1c1ccccc1 (stereo unspecified) | . | -12 | . | . | 13 | . | 124 | 0.1
SMILES | hERG rescue | KCNK3 inh | KCNQ1 pot | KCNK9 block | KCNQ1 block | Kir21 inh | KCNK3 confirm | KCNK3 noninduced
COc1ccc([N+](=O)[O-])cc1-c1[nH]c(-c2ccc(C(=O)O)cc2)nc1-c1ccccc1 | . | . | . | . | . | . | / | /
CCOc1ccccc1NC(=O)COc1cccnc1[N+](=O)[O-] | / | . | / | / | / | / | / | /
Cc1ccc2cc(C#N)c(SCc3nnc(-c4ccccc4[N+](=O)[O-])o3)nc2c1 | . | . | . | . | . | . | / | /
CC(Sc1ccc(S(=O)(=O)N2CCCCCC2)cn1)C(N)=O (stereo unspecified) | / | . | / | / | / | / | / | /
COc1ccccc1NC(=O)C(=O)Nc1ccc2c(c1)N(C(=O)C1CC1)CCC2 | . | . | . | . | . | . | / | /
CN(C(=O)Nc1ccc(Cl)cc1Cl)C1CCCC1 | . | -9.1 | . | . | . | . | 76 | .
CCOC(=O)c1ccccc1NC(=O)C(C)Oc1ccccc1 (stereo unspecified) | . | -10 | . | . | . | . | 78 | .
C/C(CC(=O)Nc1cccc(F)c1)=N\NC(=O)c1ccncc1 | . | . | . | . | . | . | / | /
O=S(=O)(c1cccs1)N1CCC(CO)(Cc2ccc(Cl)cc2)CC1 | . | . | . | . | . | . | / | /
Cc1c(/C=N/NC(=O)c2ccccc2O)c2ccccn2c1C(=O)c1ccc(F)cc1 | . | -11.4 | . | -7.89 | 10 | . | 129.3 | 0.156
O=S(=O)(CCc1nc2ccccc2o1)c1ccc2ccccc2c1 | . | . | . | . | . | . | / | /
COc1ccc(-c2csc3ncnc(N4CCN(c5ccccc5[N+](=O)[O-])CC4)c23)cc1 | . | -8.74 | . | . | 8 | . | 96.7 | .
COc1ccc(Br)cc1/C=N/NC(=O)c1nc(-c2ccccc2)n2c1CCCCC2 | . | -12 | . | . | 6 | . | 113 | 0.14
Cc1ccc(NC(=O)N(Cc2ccco2)C(C)c2ccco2)cc1C (stereo unspecified) | . | -9 | . | . | . | . | 110 | .
COc1ccc(OC)c(NC(=O)CN2C(=O)COc3ccc(S(=O)(=O)N4CCCC4)cc32)c1 | . | -10 | . | . | . | . | 96 | .
Cc1ccc(-c2cc(C(=O)N3CCCCC3)c3ccccc3n2)cc1C | . | -8.9 | . | . | . | . | 85 | 0.15
O=C(c1ccccc1)c1nn(-c2cccc(Cl)c2)c2nc(-c3ccccc3)cc(=O)n12 | . | -20.5 | . | . | . | . | 118.0 | 0.152
O=C(Cc1cccs1)NNC(=S)NCc1ccc(Cl)cc1 | . | -11 | . | -7.7 | . | . | 77 | .
O=C(Nc1ccc(Cl)cc1)N(Cc1cccs1)Cc1cccs1 | . | -12 | . | . | . | . | 130 | .
CCOC(=O)c1cc(C#N)c(N2CCN(c3ccccn3)CC2)nc1-c1ccccc1 | . | -9.4 | . | . | . | . | 99 | .
CCS(=O)(=O)c1ncc(Cl)c(C(=O)Nc2ccc(S(=O)(=O)N3CCCC(C)C3)cc2)n1 (stereo unspecified) | . | . | . | . | . | . | / | /
Nc1ccc(/C=C/C(=O)c2cccs2)cc1 | . | -9.3 | . | . | . | . | 123 | 0.093
COc1cccc(NC(=O)COC(=O)c2c3c(nc4ccccc24)CCC(C)C3)c1 (stereo unspecified) | . | -10.3 | . | . | . | . | 96.0 | .
CN(CC(=O)Nc1ccc(OC(F)(F)F)cc1)C1CCCCC1 | . | . | . | . | . | . | / | /
